# TAAR1 antag: human TAAR1 antagonists, primary screen, Fluo-8 calcium fluorescence, CHO RD-HGA16 cells | Trace amine-associated receptor 1 (Homo sapiens), Q96RJ0 | antagonist | inhibition, % at 3 µM | actives 1.5% (n = 360,000);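 active = inhibition above a per-plate cutoff, the mean inhibition of test compounds on that plate plus 3 SD, cut at about 49% in these data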;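 also: 0% = DMSO plus EC80 beta-PEA response and 100% = DMSO alone without agonist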
# Target sequence (Q96RJ0 whole entry, looked up): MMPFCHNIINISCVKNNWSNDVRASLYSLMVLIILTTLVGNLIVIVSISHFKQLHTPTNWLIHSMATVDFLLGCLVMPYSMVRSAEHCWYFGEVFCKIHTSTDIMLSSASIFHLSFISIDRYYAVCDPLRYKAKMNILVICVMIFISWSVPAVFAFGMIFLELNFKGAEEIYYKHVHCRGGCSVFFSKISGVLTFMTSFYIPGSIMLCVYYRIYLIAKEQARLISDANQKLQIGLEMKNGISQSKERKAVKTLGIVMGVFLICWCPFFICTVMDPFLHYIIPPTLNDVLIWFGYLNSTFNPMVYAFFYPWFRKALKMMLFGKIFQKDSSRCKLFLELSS
#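 Test system – hTAAR1-expressing CHO RD-HGA16 cells, Gα16-coupled · Also added – β-PEA at EC80 concentration, post-compound challenge · Compound – 3 µM, single point · Incubation – dye loading 75 min at 37 °C, then 30 min room temperature · Measured by – Fluo-8 intracellular calcium dye fluorescence, real-time kinetic reads · Benchmarks – vehicle and agonist controls · Replicates – singlicate, one well per test compound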
# CHO parental Ca: ATP-evoked calcium signal inhibitors, parental CHO, primary screen, counter-screen for OX1R antagonist project, cell-based, fluorescence, Fluo-8 calcium dye; actives 0.63% (n = 330,000); AID 463079, 2010; parental CHO-K1, ATP-induced calcium, Fluo-8 fluorescence; inhibition, % at 5.6 µM;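 active = inhibition above that plate's mean sample inhibition plus 3 SD, cut at about 26% in these data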;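 also: 0% = ATP-challenged DMSO wells and 100% = DMSO wells without ATP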
#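 Material: parental CHO cells / Compound: single nominal dose of 5.6 µM per compound / Signal: Fluo-8 fluorescence / Replicates: singlicate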
# OX1R antag-1: antagonists of human orexin 1 receptor (OX1R). Orexin/Hypocretin receptor type 1 (Homo sapiens), O43613. OX1R-expressing cells, FRET antagonist read-out. inhibition, % at 6.6 µM. actives 1.8% (n = 330,000). AID 485270, 2010; in the data active = inhibition mostly above about 38%, no sharp cut-off; inactive = mostly below about 40%;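 also: 0% = agonist challenge alone and 100% = reference antagonist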
# OX1R antag-2: OX1R (HCRTR1) antagonists, primary screen, fluorescence, CHO/OX1R cells, Fluo-8 calcium, orexin A; Fluo-8 calcium fluorescence; inhibition, % at 5 µM; Orexin/Hypocretin receptor type 1 (Homo sapiens), O43613; actives 0.43% (n = 330,000);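 active = inhibition above its plate's threshold, mean inhibition of all tested compounds on the plate plus 3 SD, cut at about 37% in these data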;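 also: 0% = orexin A challenge wells and 100% = SB-334867-A antagonist wells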
# TAAR1 ag: human TAAR1 agonists, primary screen, Fluo-8 calcium fluorescence, CHO RD-HGA16 cells; activation, % at 3 µM; AID 624467, 2012; actives 0.99% (n = 360,000); vehicle wells 0%, saturating PEA agonist 100%;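 active = activation above the mean activation of all test compounds in the run plus 3 SD, cut at about 38% in these data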
#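 Assay system: CHO-derived RD-HGA16 cells with stable Gα16 and human TAAR1; timing: 17-24 h seeding, 75 min 37 °C dye, 30 min RT; read-out: % activation from peak over basal fluorescence ratio, DMSO-to-PEA scaled; measured by: kinetic Fluo-8 calcium fluorescence; benchmarks: low control DMSO, high control PEA (EC100); doses: 3 µM single concentration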
# GPR7 antag: GPR7 receptor antagonists, primary screen, cell-based, fluorescence, single concentration. inhibition, % at 4.4 µM. Neuropeptides B/W receptor type 1 (Homo sapiens), P48145. actives 1.1% (n = 290,000). GPR7-expressing cells, fluorescence antagonist assay. AID 1861, 2009; in the data active = inhibition above about 16%, passing the limit was not always enough;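 also: cells stimulated with the agonist NPW; 0% = agonist with vehicle and 100% = vehicle without agonist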
# Target sequence (P48145 whole entry, looked up): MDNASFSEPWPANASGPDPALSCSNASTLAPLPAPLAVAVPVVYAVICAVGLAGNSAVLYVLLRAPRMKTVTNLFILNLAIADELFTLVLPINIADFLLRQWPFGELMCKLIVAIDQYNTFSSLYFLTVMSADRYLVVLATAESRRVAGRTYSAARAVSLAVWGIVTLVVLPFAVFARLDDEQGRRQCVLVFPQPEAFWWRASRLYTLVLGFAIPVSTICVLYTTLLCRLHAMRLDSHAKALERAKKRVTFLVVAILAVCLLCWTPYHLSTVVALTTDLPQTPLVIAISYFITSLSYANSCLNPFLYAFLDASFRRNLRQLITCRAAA
# nonsel antag count: nonselective antagonists in TAAR1 counter-screen cells, counter-screen for hTAAR1 antagonist project, cell-based, fluorescence, calcium | actives 77% (n = 2,400) | shares compounds with TAAR1 antag | AID 651780, 2012 | counterscreen cell line, antagonist mode | inhibition, % at 3 µM; in the data active = inhibition above about 22%;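 also: CHO-Ga16 host cells stimulated with ATP at an EC80 level; 0% = agonist EC80 plus vehicle and 100% = vehicle without agonist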
# TAAR1 antag conf: human TAAR1 antagonists, retest of hits, confirmation, cell-based, fluorescence; shares compounds with TAAR1 antag; TAAR1-expressing cells, fluorescence antagonist read-out; inhibition, % at 3 µM; actives 40% (n = 2,400); AID 651785, 2012; in the data active = inhibition above about 49%;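 also: CHO-Ga16 host cells challenged with agonist PEA near its EC80; 0% = agonist at EC80 plus vehicle and 100% = vehicle with no agonist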
# Ga16 ag counter: calcium activation in Ga16-expressing cells, counter-screen for TAAR1 antagonist project, cell-based, fluorescence; shares compounds with TAAR1 antag; agonist counterscreen; activation, % at 3 µM; actives 18% (n = 2,400); AID 651953, 2012; in the data active = activation above about 12%;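 also: 0% = vehicle wells and 100% = saturating stimulus response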
# TAAR1 ag count: TAAR1 activation by candidate antagonists – cell-based, fluorescence, counter-screen for TAAR1 antagonist project | shares compounds with TAAR1 antag | hTAAR1 cell line, agonist mode | activation, % at 3 µM | actives 2% (n = 2,400) | AID 651955, 2012; in the data active = activation above about 37%;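 also: CHO cells stably expressing TAAR1 with calcium dye readout; 0% = DMSO vehicle and 100% = full agonist response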
# * = called active by the depositor; . = no result given; ! = not confirmed by another sample. A selection: hits, their analogues and other compounds. The true share with any hit is near 4.6%.
SMILES,TAAR1 antag,CHO parental Ca,OX1R antag-1,OX1R antag-2,TAAR1 ag,GPR7 antag,nonsel antag count,TAAR1 antag conf,Ga16 ag counter,TAAR1 ag count
CCC(=O)Nc1cccc(C2=NOC3(C2)C[C@H](C(N)=O)N(C(=O)Cc2ccc([N+](=O)[O-])cc2)C3)c1 (some centres not stated),-7,0,22,2,7,.,.,.,.,.
O=C1NC[C@H](c2ccccc2)OC(=O)[C@H](Cc2ccc(F)cc2)C/C=C\C[C@@H]1CC(=O)N(CCO)Cc1ccccc1,77*,-21,33,18,32,.,32*,47,9,7
COc1ccccc1/C=C/C(=O)NC(=S)N(C)C1CCCCC1,68*,-22,7,-6,15,-2,33*,46,5,-1
Cc1cccc(OCC(=O)Nc2ccccc2N2CCCCC2)c1,17,-48,14,-56,12,-7,.,.,.,.
CCNC(=O)C1(C)CCCN(C(=O)c2cccc(C)c2C)C1 (configuration not stated),-7,.,.,.,0,.,.,.,.,.
CCOC(=O)N(C)C[C@@H]1OCc2cn(nn2)CCCC(=O)N([C@H](C)CO)C[C@H]1C,1,.,.,.,1,.,.,.,.,.
COc1ccccc1-n1c(Cc2cccc3ccccc23)nnc1SCC(=O)O,-4,.,.,.,0,.,.,.,.,.
O=C(c1cc(-c2cccs2)nc2ccccc12)N1CCN(S(=O)(=O)c2cccc(F)c2)CC1,52*,-10,7,9,15,0,34*,46,11,12
CCC(=O)N1CCC(C)(C(=O)NCc2cccc(OC)c2)C1 (configuration not stated),11,.,.,.,1,.,.,.,.,.
O=C(/C=C/c1ccccc1)C1C(=O)c2ccccc2C1=O,1,-26,26,-40,-3,-19,.,.,.,.
Cc1sc2ncnc(N3CCC(C(=O)Nc4cc(S(C)(=O)=O)ccc4Cl)CC3)c2c1C,61*,-16,20,-20,14,.,26*,38,8,4
O=C(NCC1CCCO1)c1cc2c([nH]c3ccccc32)c(-c2cccc(Br)c2)n1 (configuration not stated),75*,-5,22,-3,2,-2,34*,58*,5,7
Cc1ccccc1N(C(=O)c1snc(C(N)=O)c1N)C(C(=O)NCc1ccccc1)c1ccc(O)cc1 (configuration not stated),64*,-14,20,1,27,1,30*,54*,10,13
O=C1N/C(=C/c2ccc(Br)cc2)C(O)=C1C=NCc1ccccc1,105*,-11,11,-11,0,-9,2,1,0,3
COC(=O)[C@@]1(Sc2ccc(C)cc2)CC(=O)N(c2ccccc2)[C@@H]1c1ccccc1,95*,.,.,.,8,.,39*,78*,7,8
COc1cc(OC)cc(C(=O)Nc2cccc(-c3ccc(N4CCOCC4)nn3)c2)c1,55*,-12,5,-26,11,.,35*,39,6,8
CC(C)C(=O)Nc1cccc(C(=O)OCC(=O)c2ccc(Cl)cc2Cl)c1,78*,-4,12,-18,19,-8,54*,61*,14*,7
COc1ccc(-n2ncc3c(N4CCN(Cc5ccccc5)CC4)ncnc32)cc1,60*,-11,8,-26,10,-11,28*,50*,8,5
CC(=O)c1c2c3c(cccc3n(C)c1=O)C(=O)c1ccccc1-2,.,-8,25,-26,.,-7,.,.,.,.
O=C(NC1CCCCC1)OC[C@@H]1CSCCS(=O)(=O)N1,4,.,.,.,3,.,.,.,.,.
O=C(N=Nc1c(O)[nH]c2c(Cl)cc(Cl)cc12)c1ccccc1O,24,.,.,.,2,.,.,.,.,.
COc1ccc(NS(=O)(=O)c2cc(NC(=O)c3cc(=O)c4ccccc4o3)ccc2OC)cc1,64*,-3,26,9,17,-11,27*,53*,8,5
CCOC(=O)Cc1ccc(Nc2nc(NCc3cccs3)nc3ccsc23)cc1,76*,.,.,.,6,.,42*,45,5,-1
Cc1cc2nc(NC(=O)C3(C)CCN(C)C3)[nH]c2cc1C (configuration not stated),-17,.,.,.,2,.,.,.,.,.
O=C1c2cc(Cl)ccc2OC2(CCNCC2)C12CC(c1ccc(Cl)cc1)=NO2 (configuration not stated),.,-2,19,-22,.,.,.,.,.,.
Cc1ccccc1C(=O)Nc1ccc(C(=O)N/N=C/c2ccc(F)cc2)cc1,34,12,8,-4,12,5,.,.,.,.
C/C(CC(=O)Nc1cccc2c1CCCC2)=N\NC(=O)c1cccc2ccccc12,10,-18,19,-17,1,16,.,.,.,.
CN(c1ccc(OCC(=O)OCC(=O)Nc2ccccc2)cc1)S(=O)(=O)c1ccc(F)cc1,31,-3,12,-5,21,-9,.,.,.,.
Cc1ccc(NS(=O)(=O)c2ccc3c(c2)CCC(=O)N3)cc1C,103*!,10,22,-19,3,-5,5,7,2,5
Cc1sc(NC(=O)c2ccc(Br)s2)c(C(N)=O)c1C,-16,-13,21,-18,4,10,.,.,.,.

# Assay outcomes (PubChem BioAssay)
